Screening data as filed in PubChem.
This is a sample that favours compounds with a hit; in the whole collection about 3.3% have one here.
Exocytosis inh: lytic granule exocytosis inhibition. inhibition, % at 10 µM. actives 0.66% (n = 360,000). AID 651702. TALL-104 LAMP-1 surface exposure, flow cytometry; cells stimulated with thapsigargin and PMA;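 active means inhibition above about 55%, limit read from the data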
Arr AP2 block: inhibitors of human beta-arrestin and AP2 interaction | actives 0.31% (n = 340,000) | AID 504490 | inhibition, % at 10 µM | FITC-arrestin peptide / GST-AP2 beads, flow cytometry; AP2 beta2 appendage carries R879A mutation;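 active means inhibition above a set limit, near 3 SD of compounds lacking own fluorescence, cut at about 54% in these data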;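 further: plate controls were DMSO wells for no effect and 5 µM unlabelled arrestin peptide for full effect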
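Material – GST-tagged AP2 beta2-adaptin appendage (R879A) on 4 µm glutathione beads · Probe or stimulus – fluorescein-tagged arrestin peptide at 50 nM final · Timing – 12 min plus 1 h, RT · Detection – bead flow cytometry, FITC channel · Read-out basis – inhibition as reduced fluorescein signal on beads, percent · Medium – PBS plus Tween 20 (0.05%) and BSA (0.1%)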
NRP1-CendR mod: modulators of CendR peptide binding to human neuropilin-1; O14786; FAM-RPARPAR peptide binding to NRP-1, fluorescence polarization; inhibition, % at 25 µM; actives 0.85% (n = 360,000); AID 602438;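 active means inhibition or corrected inhibition above about 18%, plus a signal ratio from 0.5 to 1.5, limit read from the data, passing the limit was not always enough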
ABCB6 inh 2: human ABCB6 transporter inhibition | K562-ABCB6 porphyrin accumulation, flow cytometry, 1 h; stronger effect = lower value | actives 0.19% (n = 360,000) | fluorescence ratio to DMSO, % at 10 µM | Q9NP58;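 active means fluorescence ratio to DMSO below 75%, the collection mean minus 3 SD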;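 further: signal is porphyrin accumulated inside mitochondria; 100% equals median channel fluorescence of DMSO control wells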
Myeloid diff 2: compounds promoting myeloid differentiation | ER-HoxA9 myeloid progenitors, lysozyme-GFP differentiation, flow cytometry | calls only at 10 µM | actives 1% (n = 360,000) | AID 624256;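 active means normalized GFP-positive differentiation at or above the plate's own cutoff, the solvent-only control mean plus 3 SD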;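 further: cells exposed to compound for four days before flow analysis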
ATG4B inhibitor: ATG4B (human) cysteine protease inhibition; Q9Y4P1; ATG4B cleavage of LC3-PLA2, NBD-HPC fluorescence, 1 h; inhibition, % at 8.33 µM; actives 0.51% (n = 340,000); AID 504462; in the data active means inhibition above about 40%
Target sequence (Q9Y4P1 whole entry, looked up): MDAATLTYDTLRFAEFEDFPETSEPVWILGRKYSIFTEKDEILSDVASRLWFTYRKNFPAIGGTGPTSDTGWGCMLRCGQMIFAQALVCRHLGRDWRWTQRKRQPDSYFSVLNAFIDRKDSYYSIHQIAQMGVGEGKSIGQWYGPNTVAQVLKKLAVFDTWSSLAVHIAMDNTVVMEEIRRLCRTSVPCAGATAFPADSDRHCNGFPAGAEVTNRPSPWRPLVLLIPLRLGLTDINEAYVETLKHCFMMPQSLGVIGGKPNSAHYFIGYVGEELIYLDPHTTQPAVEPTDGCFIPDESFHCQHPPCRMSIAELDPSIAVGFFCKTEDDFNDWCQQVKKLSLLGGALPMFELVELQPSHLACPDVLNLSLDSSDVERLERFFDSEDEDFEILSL
Starred values were filed as active, the others as inactive.

Results for C[C@H](NC(=O)c1nc[nH]c1C(=O)NCc1ccccc1)c1ccccc1 ?
Exocytosis inh: 9.8; Arr AP2 block: 3.0; NRP1-CendR mod: 13.2; ABCB6 inh 2: 96.0; Myeloid diff 2: inactive; ATG4B inhibitor: -8.6

How did CCCCOc1ccc(S(=O)(=O)N2CCN(C)CC2)cc1 do in these assays?
Exocytosis inh: -6.7; Arr AP2 block: 1.4; NRP1-CendR mod: 26.1*; ABCB6 inh 2: 88.0; Myeloid diff 2: inactive; ATG4B inhibitor: 1.2

How did CCn1c(SCC(=O)N/N=C(/C)c2ccncc2)nc2ccccc21 do in these assays?
Exocytosis inh: 60.5*; Arr AP2 block: 5.7; NRP1-CendR mod: 5.7; ABCB6 inh 2: 101.0; Myeloid diff 2: inactive; ATG4B inhibitor: -5.6

What do the screens show for `O=C(NCCOc1ccccc1)C1C(=O)Nc2ccccc2C(=O)N1C1CCCCC1` (stereo unspecified)?
Exocytosis inh: 7.7; NRP1-CendR mod: 15.7; Myeloid diff 2: inactive

How did O=C1/C(=C\c2ccc(O)c(O)c2)SC(=S)N1Cc1ccccc1 do in these assays?
Exocytosis inh: 3.7; Arr AP2 block: 16.6; NRP1-CendR mod: -176.3; ABCB6 inh 2: 464.0; Myeloid diff 2: active; ATG4B inhibitor: 33.6

What do the screens show for `O=C(Cc1cc(=O)[nH][nH]1)N/N=C/c1ccccc1Cl`?
ATG4B inhibitor: 3.7

How did CC(C)(C)OC(=O)N1CCN(Cc2ccc(F)c(B(O)O)c2)CC1 do in these assays?
Exocytosis inh: -3.1; Arr AP2 block: 5.6; NRP1-CendR mod: -0.1; ABCB6 inh 2: 98.0; Myeloid diff 2: active; ATG4B inhibitor: 1.9

What do the screens show for `Cc1cc(C)n2nc(S(=O)(=O)NC(C)(C)C)nc2n1`?
Exocytosis inh: 3.5; Arr AP2 block: 17.9; NRP1-CendR mod: 5.8; ABCB6 inh 2: 98.0; Myeloid diff 2: inactive; ATG4B inhibitor: -6.5

How did Nc1cc2c3c(cccc3c1)C(=O)N(CCN1CCCC1)C2=O do in these assays?
Exocytosis inh: -10.8; Arr AP2 block: -5.8; NRP1-CendR mod: 31.6*; ABCB6 inh 2: 122.0; Myeloid diff 2: active; ATG4B inhibitor: -0.4

Results for COc1ccc(S(=O)(=O)c2ccc(O)cc2)cc1 ?
Exocytosis inh: -1.9; Arr AP2 block: -14.2; NRP1-CendR mod: 0.6; ABCB6 inh 2: 94.0; Myeloid diff 2: inactive; ATG4B inhibitor: -8.6

How did N[C@@H](Cc1ccc(O)cc1)c1nnc([C@H](CO)NC(=O)C2CCNCC2)o1 do in these assays?
Exocytosis inh: -0.9; Arr AP2 block: 6.1; NRP1-CendR mod: 21.8*; ABCB6 inh 2: 93.0; Myeloid diff 2: inactive; ATG4B inhibitor: -1.5

What do the screens show for `COc1ccc(OC)c(S(=O)(=O)NCc2ccccc2)c1`?
Exocytosis inh: 2.6; Arr AP2 block: 34.8; NRP1-CendR mod: 9.3; ABCB6 inh 2: 68.0*; Myeloid diff 2: inactive; ATG4B inhibitor: -8.7

What do the screens show for `COc1ccc2cc(C(=O)Nc3ccc(O)cc3)sc(=O)c2c1OC`?
Exocytosis inh: 0.3; Arr AP2 block: 2.8; NRP1-CendR mod: 13.0; ABCB6 inh 2: 102.0; Myeloid diff 2: inactive; ATG4B inhibitor: 2.8

How did CN(C)c1ccc(Cc2cc3c(O)ccc(O)c3cc(Cc3ccc(N(C)C)cc3)c2=O)cc1 do in these assays?
Exocytosis inh: 103.6*; Arr AP2 block: 53.8; NRP1-CendR mod: 13.4; ABCB6 inh 2: 106.0; Myeloid diff 2: inactive; ATG4B inhibitor: 30.6

What do the screens show for `CCOc1ccccc1OCC(=O)NN1Cc2ccccc2C1=N`?
Exocytosis inh: -0.7; Arr AP2 block: 4.3; NRP1-CendR mod: 19.1*; ABCB6 inh 2: 87.0; Myeloid diff 2: inactive; ATG4B inhibitor: -10.8

Results for N#CCC(=O)Nc1ccc(C(=O)N2CCN(S(=O)(=O)c3ccc4ccccc4c3)CC2)cc1 ?
Exocytosis inh: 5.0; Arr AP2 block: 3.4; NRP1-CendR mod: -7.0; ABCB6 inh 2: 98.0; Myeloid diff 2: inactive; ATG4B inhibitor: -18.0

What do the screens show for `COc1ccc(C2=NN(C(=O)c3ccco3)C(c3ccco3)C2)cc1OC` (stereo unspecified)?
Exocytosis inh: 2.4; Arr AP2 block: -13.3; NRP1-CendR mod: 0.9; ABCB6 inh 2: 82.0; Myeloid diff 2: inactive; ATG4B inhibitor: -10.4
